Redox H2O2 prof = compounds producing H2O2 with reducing agent – biochemical, NIH compound library profiling, artefact control for MLSCN library redox annotation, primary screen; activation, % at 10 µM; actives 0.03% (n = 200,000); DTT-dependent redox cycling H2O2, phenol red/HRP absorbance; 100% = 100 µM peroxide control, 0% = buffer;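 active means activation of at least 50% relative to the plate's high and low controls in the primary single-dose screen; inactive means activation below 50%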;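 further: compound incubated with DTT at 0.8 mM final as the reducing agent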
Wee1 degr inh = blocks degradation of human Wee1 kinase; P30291; HeLa Luc-Wee1K328M stability, luciferase luminescence; 100% = proteasome inhibitor MG132 effect; reporter increase, % at 5 µM; actives 1.2% (n = 220,000); AID 1321;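 active means activation above the mean of all tested compounds plus 3 SD, set per screening run, cut at about 8.8% in these data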;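 further: cells exposed to compound for 20 h before luminescence read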
RBBP9 inhibitor = blocks human serine hydrolase RBBP9 | O75884 | recombinant RBBP9, FP-Rh probe fluorescence polarization | inhibition, % at 7.94 µM | actives 0.2% (n = 220,000) | AID 1515;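 active means inhibition above the campaign mean of all tested compounds plus 3 SD, cut at about 14% in these data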
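Material: RBBP9 protein. Amount: RBBP9 at 2.5 µM in dispensed solution, before mixing. Schedule: 30 min then 45 min, 25 °C. Medium: Tris buffer pH 8.0, NaCl, Pluronic. Measured by: fluorescence polarization. Measure: percent inhibition from mP, scaled between DMSO and no-protein wells. Replication: one well per compound.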
PKD1 kinase inh = PKD1 (human) kinase inhibition | actives 0.056% (n = 200,000) | Q15139 | inhibition, % (test concentration not listed) | PKD1 kinase fluorescence polarization assay; in the data active means inhibition above about 50%
Target sequence (Q15139 whole entry, looked up): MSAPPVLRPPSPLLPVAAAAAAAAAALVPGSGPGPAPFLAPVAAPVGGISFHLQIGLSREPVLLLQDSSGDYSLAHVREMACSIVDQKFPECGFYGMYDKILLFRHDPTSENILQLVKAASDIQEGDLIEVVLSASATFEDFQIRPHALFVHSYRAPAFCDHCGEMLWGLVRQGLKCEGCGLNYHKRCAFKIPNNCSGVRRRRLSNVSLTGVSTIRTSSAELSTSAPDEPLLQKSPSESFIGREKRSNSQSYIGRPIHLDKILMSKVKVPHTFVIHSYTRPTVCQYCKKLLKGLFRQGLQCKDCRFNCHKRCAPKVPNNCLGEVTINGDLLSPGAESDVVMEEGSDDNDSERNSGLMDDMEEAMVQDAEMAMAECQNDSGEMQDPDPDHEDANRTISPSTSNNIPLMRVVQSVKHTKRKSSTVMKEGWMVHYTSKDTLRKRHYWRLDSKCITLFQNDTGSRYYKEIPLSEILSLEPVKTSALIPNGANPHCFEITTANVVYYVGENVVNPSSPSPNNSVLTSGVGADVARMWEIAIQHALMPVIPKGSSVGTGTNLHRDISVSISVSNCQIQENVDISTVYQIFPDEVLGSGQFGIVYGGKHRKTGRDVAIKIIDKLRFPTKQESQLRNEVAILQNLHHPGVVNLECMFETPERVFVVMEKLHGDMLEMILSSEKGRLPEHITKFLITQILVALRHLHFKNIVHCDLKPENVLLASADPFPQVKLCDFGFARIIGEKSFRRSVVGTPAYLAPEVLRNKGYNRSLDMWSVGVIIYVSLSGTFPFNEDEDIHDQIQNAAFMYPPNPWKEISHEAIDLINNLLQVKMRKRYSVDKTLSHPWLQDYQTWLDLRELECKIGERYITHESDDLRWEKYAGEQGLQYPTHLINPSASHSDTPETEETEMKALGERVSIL
p97 inhibitor = inhibitors of human p97 ATPase | P55072 | recombinant p97 ATPase, Kinase-Glo ATP luminescence, 3 h | inhibition, % at 8 µM | actives 0.42% (n = 220,000) | AID 1481; in the data active means inhibition above about 15%
Arbovirus anti = blocks arbovirus infection; arbovirus infection cell-based antiviral screen; inhibition, % at 10 µM; actives 0.37% (n = 200,000); AID 1251; in the data active means inhibition above about 30%
A number is an active result; n = inactive; x = not tested or not shown. Most compounds without a hit are left out; they make up all but 2.2% or so of the library.

SMILES	Redox H2O2 prof	Wee1 degr inh	RBBP9 inhibitor	PKD1 kinase inh	p97 inhibitor	Arbovirus anti
O=C(NNC1=Nc2cccc3cccc1c23)c1ccc(Br)cc1	n	n	n	50.1	n	n
CC(=O)C1=C(C)N(Cc2ccccc2)C(=O)N[C@@H]1c1cccc(C(F)(F)F)c1	n	n	n	n	n	n
COc1cc2c(cc1OC)C(C(=O)N1CCN(c3ccccc3)CC1)C(c1cccs1)N(C)C2=O (stereo unspecified)	n	n	n	n	n	n
COc1ccc(-c2csc(NC(=O)c3ccc(OCC(=O)N4CCOCC4)c(OC)c3)n2)cc1	n	n	n	n	n	44
Cc1[nH]c2c(C)cccc2c1CCNC(=O)c1ccc2c(c1[N+](=O)[O-])C(=O)c1ccccc1C2=O	n	n	n	n	15	n
COC(=O)c1ccsc1NC(=O)C1COc2ccccc2O1 (stereo unspecified)	n	n	n	n	n	31
O=Cc1cn(-c2ccccc2)nc1-c1ccc2c(c1)OCCO2	n	9.2	n	n	n	n
Cc1cc(C)c(NC(=O)COC(=O)/C=C/c2cccs2)c(C)c1	n	n	n	n	n	n
CC(C)C[C@H](NC(=O)c1nc[nH]c1C(=O)N1CCN(C(=O)OC(C)(C)C)CC1)C(=O)OC(C)(C)C	n	n	n	n	n	32
COc1ccc(/C=C2\C(=O)c3ccccc3OC2c2ccccc2)cc1 (stereo unspecified)	x	10.4	n	x	n	x
C(=N\NC1=Nc2cccc3cccc1c23)/c1ccccc1	n	8.9	n	n	n	n
CC(C)(C)c1ccc(NC(=O)COC(=O)CCN2C(=O)c3cccc([N+](=O)[O-])c3C2=O)cc1	n	17	n	n	n	n
COc1ccc2c(c1[N+](=O)[O-])CCC/C2=N/OC(=O)c1cccc2ccccc12	n	n	n	n	n	n
C(=N\Nc1nccc(-c2cccnc2)n1)/c1ccccc1	x	n	n	x	n	x
COC(=O)[C@H](C)NC(=O)NCc1ccccc1	x	n	n	x	n	x
Cc1ccc(C(=O)NN2C(=O)CSC2=S)cc1	n	n	n	n	n	n
Cn1c(=O)c2c(-c3ccc(OC(F)F)cc3)cc(-c3ccccc3)nc2n(C)c1=O	x	n	n	x	n	x
Cc1ccc(NC(=O)c2cc(NC(=O)C3CC=CCC3C(=O)O)ccc2N2CCOCC2)cc1Cl (stereo unspecified)	n	n	n	n	n	n
CC1=Nc2cccc([N+](=O)[O-])c2NC(=O)C1	n	14.6	n	n	n	n
Cc1ccc(C(=O)Nc2ccon2)cc1S(=O)(=O)N1CCCCCC1	n	n	n	n	n	n
CCc1nc(SCc2ccc(F)cc2)[nH]c(=O)c1C#N	n	n	n	n	n	40
Nc1nc2c(s1)CCc1c-2cnn1-c1ccccc1	n	n	n	n	15.5	n
Cc1ccc(NCc2nc3ccccc3n2CCOc2ccccc2)cc1	n	n	n	n	n	n
COc1cccc(C(=O)Nc2sc(C(C)C)cc2C(N)=O)c1OC	x	n	n	x	n	x
Cc1ccc(/C=N/Nc2cc(C)nc(NCc3ccccc3)n2)cc1	x	n	n	x	n	x
SMILES	Redox H2O2 prof	Wee1 degr inh	RBBP9 inhibitor	PKD1 kinase inh	p97 inhibitor	Arbovirus anti
Cc1cccc(CSc2nn3c(=O)c(C)nnc3s2)c1	n	n	n	n	n	40
FC(F)(F)c1cccc(Oc2ccc3c(C(F)(F)F)cc(C(F)(F)F)nc3n2)c1	n	n	n	n	n	50.6
CCOc1ccccc1OCC(=O)NCCc1ccc(S(N)(=O)=O)cc1	n	n	n	n	n	n
CCCC[N+](CC#Cc1ccccc1)(CCCC)CCCS(=O)(=O)[O-]	n	n	n	n	n	n
CC(C)c1nc(N2CCN(C(=O)c3ccccc3)CC2)c(C#N)c2c1COC(C)(C)C2	n	n	n	n	n	n
N#Cc1c(Cl)cccc1-n1ccnc1	n	n	n	n	n	n
C=CCn1c(=O)/c(=C/c2ccc(F)cc2)s/c1=C(\C#N)c1nnc2n1CCCCC2	n	n	n	n	n	n
CCOc1ccc(C(=O)Nc2nc3ccccc3[nH]2)cc1OCC	n	9.3	n	n	n	n
CCc1ccccc1N/C(=N\S(=O)(=O)c1ccccc1)C(F)(F)F	n	10	n	n	n	n
CC(=O)Nc1c(C)nn(-c2ccc([N+](=O)[O-])cc2)c1C	n	n	n	n	n	n
O=C(O)c1cccc(N2C(=O)c3cccc(Oc4ccc(Cl)cc4)c3C2=O)c1	n	n	n	n	n	n
CC(C)CNC(=O)c1cccc(NC(=O)Cc2ccc(Br)cc2)c1	n	n	n	n	n	n
N#Cc1ccccc1NC(=O)c1ccccc1OCC(=O)NCc1ccco1	n	n	n	n	n	30.9
CC(C)=CC(=O)NCCc1ccccc1	n	10.0	n	n	n	n
COC(=O)c1cccc(NC(=O)CCc2ccccc2)c1	n	9.4	n	n	n	n
Cc1ccccc1C(=O)NC(CC(C)C)C(=O)OCC(=O)c1c(N)n(C)c(=O)n(C)c1=O (stereo unspecified)	n	n	n	n	n	n
COc1cc(C(=O)Nc2nc(-c3ccc(C)cc3)cs2)ccc1OCC(=O)N1CCOCC1	n	n	n	n	n	91
Cc1ccc2nc(N/C(=N/S(=O)(=O)c3ccc(F)cc3F)c3ccccc3)sc2c1	n	9.0	n	n	n	n
O=C(Nc1ccncc1)C1COc2ccccc2O1 (stereo unspecified)	n	n	n	n	n	n
Cn1cc(/C=C2\SC(=O)NC2=S)c2ccccc21	n	n	n	n	n	n
O=C(O)CCCC(=O)N1CC(=O)Nc2ccccc21	n	9.1	n	n	n	n
O=C(N/N=C/C=C/c1ccccc1)c1ccccn1	x	8.9	n	x	n	x
Cc1nc2cc(NC(=O)Nc3ccc(N4CCOCC4)cc3)ccc2n1C	n	10.3	n	n	n	n
CCNc1ccc(S(=O)(=O)N(C)C)cc1NCC(=O)Nc1ccc(F)c(Cl)c1	n	n	n	n	n	n
CCCN1Cc2cccc(C(=O)N3CCN(c4cc(Cl)ccc4C)CC3)c2C1=O	n	n	n	n	n	47
SMILES	Redox H2O2 prof	Wee1 degr inh	RBBP9 inhibitor	PKD1 kinase inh	p97 inhibitor	Arbovirus anti
CCOC(=O)N1CCC(NC(=O)CCC(=O)N2CCOc3ccc(C)cc32)CC1	n	10.3	n	n	n	n
Cc1ccc(S(=O)(=O)N2CCN(C(=O)N3CCOCC3)C2c2ccc(N(C)C)cc2)cc1 (stereo unspecified)	n	13.8	n	n	n	n
O=C(c1ccccc1F)N(NC(=O)C(O)(c1ccccc1)c1ccccc1)c1ccccc1	n	n	n	n	n	n
Fc1ccc(Br)cc1C1C=C(c2ccc(Br)s2)Nc2ncnn21 (stereo unspecified)	n	n	n	n	n	36.7
COc1ccc2nc(SCC(=O)c3ccco3)[nH]c2c1	n	9.1	n	n	n	n
COc1ccccc1OCCn1c(=O)sc2ccccc21	n	n	n	n	n	n
COC(=O)c1ccccc1NC(=O)N1CCN(c2ccc(OC)cc2)CC1	n	n	n	n	n	n
Oc1ccc(F)cc1-c1cc(-c2ccc3c(c2)OCCO3)n[nH]1	n	9.5	n	n	n	31.5
CCOC(=O)c1ccc(N2CCN(c3ccccc3F)CC2)c(NC(=O)Nc2ccccc2)c1	n	n	n	n	n	31.4

Screening data deposited in PubChem BioAssay by several laboratories.
